ChEMBL document CHEMBL4834426, “Antimalarial Benzimidazole Derivatives Incorporating Phenolic Mannich Base Side Chains Inhibit Microtubule and Hemozoin Formation: Structure-Activity Relationship and In Vivo Oral Efficacy Studies” (J Med Chem, 2021)
Active and inactive are the calls of the source. The rule behind the calls is not given here.

Experiments:
Plasmodium falciparum [1] = assay: Antiplasmodial activity against […] Plasmodium falciparum NF54 early gametocytes transfected with GFP-Luc […] at 1 uM incubated for 48 hrs by microscopy based luciferase reporter gene assay relative to control; format: functional
Procedure, shortened: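 NF54-Pfs16-GFP-Luc gametocytes, assays set up day 5 (early, stage II/III) or day 10 (late, stage IV/V). Culture at 2−3% gametocytemia, 1.5% hematocrit, 48 h drug exposure at 37 °C under 90% N₂/5% O₂/5% CO₂. Lysates mixed with luciferin; bioluminescence read with 10 s integration. Dual-point: one biological repeat in technical triplicate. Methylene blue (5 μM) reference.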

Plasmodium berghei = assay: Antimalarial activity against GFP-transfected Plasmodium berghei ANKA infected in NMRI mouse model assessed as reduction in parasitemia at 50 mg/kg, po dosed 4 times relative to control; format: functional; set-up: scale not given: the % may be the effect or the level left
Procedure, shortened: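 Mice (n = 3) infected with GFP-transfected P. berghei ANKA. Compound in 70% Tween-80/30% ethanol, diluted 10-fold in water, given orally at 4, 24, 48 and 72 h post-infection. Blood taken day 4 (96 h); parasitemia by flow cytometry, detection limit 0.1%. Activity = difference in mean % parasitemia between control and treated, as % of control.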

[2] = Metabolic stability in mouse liver microsomes assessed as compound remaining at 1 uM incubated for 30 mins by LC-MS/MS analysis; format: ADME, Microsome; settings: read-out: Stabilty
Procedure, shortened: (§1)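 Single-point design: 1 μM compound with 0.4 mg/mL liver microsomes in 0.1 M phosphate buffer pH 7.4 for 30 min. Quenched with ice-cold acetonitrile containing carbamazepine internal standard, centrifuged, analyzed by LC−MS/MS. Percent remaining from internal-standard-corrected peak areas at 30 min versus 0 min. Propranolol, midazolam and MMV390048 as controls.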

[3] = Selectivity index, ratio of IC50 for Cytotoxicity against CHO cells assessed as inhibition of cell viability by MTT assay to IC50 for antimalarial activity against asexual blood stage Plasmodium falciparum NF54 assessed as reduction in parasitemia incubated up to 72 hrs by [3H]hypoxanthine incorporation assay; format: toxicity, cell-based; settings: hamster, read-out: Selectivity Index
Procedure, shortened: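 Selectivity index is IC₅₀(CHO)/IC₅₀(NF54). […] IC₅₀ came from nonlinear dose-response fitting. Parasite IC₅₀ came from the [³H]-hypoxanthine assay.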

[4] = Tmax in Balb/c mouse at 10 mg/kg, po measured up to 24 hrs by LC-MS/MS analysis; format: ADME, organism-based; settings: in vivo
Procedure, shortened: (§2)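 Male Balb/c mice, not fasted, food and water ad libitum; single oral dose. Tail-vein blood into heparinized tubes at 0.5, 1, 3, 5, 7, 9 and 24 h, stored at −80 °C. Whole blood protein-precipitated with acetonitrile containing internal standard, analyzed by LC−MS/MS (LOQ 2 ng/mL). Parameters by noncompartmental analysis with curve stripping. Mean of three mice per point.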

[5] = AUC (0 to t) in Balb/c mouse at 10 mg/kg, po measured up to 24 hrs by LC-MS/MS analysis; format: ADME, organism-based; set-up: dose 10 mg/kg, time <=24; settings: in vivo; procedure, shortened: as §2
[6] = Half life in Balb/c mouse at 3 mg/kg, iv measured up to 24 hrs by LC-MS/MS analysis; format: ADME, organism-based; settings: in vivo
Procedure, shortened: (§3)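 Intravenous dosing in male Balb/c mice, fed ad libitum. Tail-vein blood sampled into heparinized tubes at 0.17, 0.5, 1, 3, 5, 7, 9 and 24 h, frozen at −80 °C. Blood extracted by acetonitrile protein precipitation with internal standard; LC−MS/MS quantitation, LOQ 2 ng/mL. Noncompartmental analysis based on curve stripping.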

[7] = Metabolic stability in rat liver microsomes assessed as compound remaining at 1 uM incubated for 30 mins by LC-MS/MS analysis; format: ADME, Microsome; settings: read-out: Stabilty; procedure, shortened: as §1
Plasmodium falciparum [8] = assay: Antimalarial activity against asexual blood stage multi drug-resistant Plasmodium falciparum K1 infected in erythrocytes assessed as reduction in parasitemia incubated up to 72 hrs by [3H]hypoxanthine incorporation assay; format: functional, organism-based
Procedure, shortened: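 [³H]-Hypoxanthine incorporation assay (modified) on asexual blood-stage P. falciparum in vitro. IC₅₀ values are means of ≥2 independent experiments.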

Hemozoin = assay: Inhibition of beta-hematin formation […] incubated for 5 hrs by NP40 detergent-mediated assay
Procedure, shortened: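 Cell-free β-hematin formation assay in NP-40 (305.5 μM) lipid-mimic medium. Compounds from 20 mM stock serially diluted across wells, in duplicate. Hematin suspended in 1 M acetate buffer pH 4.8; plates incubated ~5 h at 37 °C. Then pyridine solution (with HEPES pH 7.4) and acetone added; absorbance at 405 nm. IC₅₀ by curve fit.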

[9] = Resistance index, ratio of IC50 for antimalarial activity against asexual blood stage multi drug-resistant Plasmodium falciparum K1 to IC50 for antimalarial activity against asexual blood stage drug-sensitive Plasmodium falciparum NF54; format: functional
Procedure, shortened: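 Resistance index is IC₅₀(K1)/IC₅₀(NF54). Both IC₅₀s came from the [³H]-hypoxanthine incorporation assay, as means of ≥2 independent experiments.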

[10] = Volume of distribution in Balb/c mouse at 3 mg/kg, iv measured up to 24 hrs by LC-MS/MS analysis; format: ADME, organism-based; settings: in vivo; procedure, shortened: as §3
[11] = system: Plasmodium falciparum NF54; assay: Inhibition of tubulin polymerization in asexual blood stage Plasmodium falciparum NF54 at 600 nM incubated for 24 hrs by tubulin tracker Oregon Green staining method
Procedure, shortened: (§4)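 Treatment at 600 nM for asexual parasites (~1% parasitemia, 5% hematocrit, sorbitol-synchronized rings) or 2400 nM for early gametocytes (~2% gametocytemia, 2% hematocrit, 20% I/60% II/20% III). 24 h at 37 °C, 90% N₂/5% CO₂/5% O₂, DMSO <0.1%. Stained with 250 nM Tubulin Tracker Oregon Green 488 for 30 min and Hoechst (100 nM) for 10 min. PBS-washed, imaged live by confocal microscopy. Colchicine (20 μM) positive control.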

[12] = Cmax in Balb/c mouse at 10 mg/kg, po measured up to 24 hrs by LC-MS/MS analysis; format: ADME, organism-based; set-up: route oral, dose 10 mg/kg, time <=24; settings: in vivo; procedure, shortened: as §2
[13] = system: Plasmodium falciparum NF54; assay: Inhibition of tubulin polymerization in asexual stage (I) Plasmodium falciparum NF54 early gametocytes at 2400 nM incubated for 24 hrs by tubulin tracker Oregon Green staining method; procedure, shortened: as §4
[14] = Clearance in Balb/c mouse at 3 mg/kg, iv measured up to 24 hrs by LC-MS/MS analysis; format: ADME, organism-based; settings: in vivo; procedure, shortened: as §3
Plasmodium falciparum [15] = assay: Antiplasmodial activity against […] Plasmodium falciparum NF54 early gametocytes transfected with GFP-Luc […] incubated for 48 hrs by microscopy based luciferase reporter gene assay relative to control; format: functional, organism-based; settings: NF54, 48 h
Procedure, shortened: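 Transgenic NF54-Pfs16-GFP-Luc gametocytes, read by luciferase reporter. Early assays were set up on day 5 (50% stage II/50% stage III) and late assays on day 10 (40% stage IV/60% stage V). Luciferin was added to lysates at room temperature and bioluminescence read. Methylene blue (5 μM) was the reference. Single-point screens at 1 and 5 μM used n=1 in technical triplicate. IC₅₀ came from a normalized nonlinear fit, n≥3 in triplicate.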

[16] = system: Plasmodium falciparum NF54; assay: Inhibition of tubulin polymerization in […] Plasmodium falciparum NF54 early gametocytes at 2400 nM incubated for 24 hrs by tubulin tracker Oregon Green staining method; procedure, shortened: as §4
[17] = Half life in Balb/c mouse at 10 mg/kg, po measured up to 24 hrs by LC-MS/MS analysis; format: ADME, organism-based; settings: in vivo; procedure, shortened: as §2
[18] = system: Plasmodium falciparum NF54; assay: Inhibition of tubulin polymerization in asexual stage (II) Plasmodium falciparum NF54 early gametocytes at 2400 nM incubated for 24 hrs by tubulin tracker Oregon Green staining method; procedure, shortened: as §4

CCNCc1cc(Cl)cc(Nc2nc3cc(F)c(F)cc3n2Cc2ccc(C(F)(F)F)cc2)c1O
inhibition at 1 µM (Plasmodium falciparum [1]): 62%
Activity (Plasmodium berghei): 98%
remaining at 0.5 h, 1 µM [2]: 86%
selectivity ratio at 72 h [3]: > 263
Tmax [4]: 2.8 h
AUCt [5]: 321 µmol·min/L
half-life [6]: 6.3 h
remaining at 0.5 h, 1 µM [7]: 98%
IC50 (Plasmodium falciparum [8]): 80 nM
IC50 (Hemozoin): 18100 nM
Ratio IC50 [9]: 0.42
Vd [10]: 6.9 L/kg
inhibition [11]: Active
Cmax [12]: 400 nM
inhibition [13]: inactive
clearance [14]: 12.6 mL/min/kg
IC50 (Plasmodium falciparum [15]): 460 nM
inhibition [16]: Active
half-life [17]: 8.3 h
inhibition [18]: Active
